The values below come from ChEMBL document CHEMBL1153963, “Phenanthrene-based tylophorine-1 (PBT-1) inhibits lung cancer cell growth through the Akt and NF-kappaB pathways” (J Med Chem, 2009).

Assay [1] concerns the target RAC-alpha serine/threonine-protein kinase (Homo sapiens) (UniProt P31749). The assay is described as follows: Inhibition of TNF-alpha-induced AKT activation in human CL1-0 cells by Western blot. Format: cell-based. The gist of the method:
(§1)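 CL1-0 (and A549) cells serum-starved overnight, pretreated at various concentrations, then TNF-α stimulated for 4 h; extracts immunoblotted for p-Akt, Akt, IKKα, p-IKKα/β; representative blot shown.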
(In general: In western blotting, separated proteins are transferred to a membrane and probed.)

In assay [2] the target is T1, Inhibitor of nuclear factor kappa-B kinase subunit alpha (Homo sapiens) (UniProt O15111).
T1 sequence (whole entry): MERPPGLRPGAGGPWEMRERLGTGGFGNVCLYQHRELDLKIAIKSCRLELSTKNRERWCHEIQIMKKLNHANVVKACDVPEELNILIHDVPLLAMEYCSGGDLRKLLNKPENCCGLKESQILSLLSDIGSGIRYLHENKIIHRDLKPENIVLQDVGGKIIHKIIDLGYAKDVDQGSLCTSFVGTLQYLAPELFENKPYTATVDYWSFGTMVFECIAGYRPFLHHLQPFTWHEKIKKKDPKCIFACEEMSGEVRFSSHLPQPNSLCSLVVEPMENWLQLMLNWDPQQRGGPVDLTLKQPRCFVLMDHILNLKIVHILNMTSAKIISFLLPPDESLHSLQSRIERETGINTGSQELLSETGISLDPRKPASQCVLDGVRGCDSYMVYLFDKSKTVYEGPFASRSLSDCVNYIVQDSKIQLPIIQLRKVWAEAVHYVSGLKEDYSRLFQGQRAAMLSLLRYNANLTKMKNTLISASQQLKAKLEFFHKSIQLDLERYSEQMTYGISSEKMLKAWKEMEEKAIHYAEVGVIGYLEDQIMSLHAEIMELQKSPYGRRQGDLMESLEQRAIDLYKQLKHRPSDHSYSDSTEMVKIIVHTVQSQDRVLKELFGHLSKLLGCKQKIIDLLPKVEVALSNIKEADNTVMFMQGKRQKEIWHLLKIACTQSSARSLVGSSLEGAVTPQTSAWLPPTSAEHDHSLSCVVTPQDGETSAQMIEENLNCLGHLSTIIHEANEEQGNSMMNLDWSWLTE
The assay is described as follows: Increase in IKKalpha activity in TNF-alpha-stimulated human CL1-0 cells by Western blot. The class given is cell-based. The gist of the method:
as §1

Assay [3] has as its system A549. The assay is described as follows: Decrease in […] binding affinity to NF-kappaB response element on COX2 promoter in human A549 cells at >0.25 ug/mL by chromatin immunoprecipitation assay. The class given is functional, cell-based. The gist of the method:
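A549 cells, untreated or treated with drug plus TNF-α for 4 h, cross-linked with 1% formaldehyde (quenched with 0.125 M glycine), lysed, sonicated 12 W for 45 s, immunoprecipitated overnight at 4 °C with anti-RelA, anti-p50 or anti-RelB, collected on protein A/G beads. Cross-links reversed at 65 °C overnight; COX-2 promoter (nt -359 to +106) PCR-amplified 35 cycles, 2% agarose gel, input chromatin as control.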

The test system of assay [4] is CL1-0. The assay is described as follows: Cytotoxicity against human CL1-0 cells assessed as disruption of cell morphology after 48 hrs. The class given is functional, cell-based.
Assay [5] relates to CL1-0. Briefly: Suppression of colony formation of human CL1-0 cells assessed as reduction of cell colonies after 10 to 14 days. Format: functional, cell-based.
A short description of assay [6]: Cell cycle arrest in human CL1-0 cells assessed as increase in accumulation at G2/M phase by flow cytometry. The class given is functional, cell-based. The conditions noted are these: TDE = time-dependent effect. The gist of the method:
(§2)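 CL1-0 cells seeded at 2×10^5 per 60 mm dish, incubated 24 h, then exposed to various drug concentrations for 2, 6, 12, 16 or 24 h. Harvested cells fixed in cold 70% ethanol at 4 °C for 16 h, treated with RNase A (20 µg/mL, 37 °C, 30 min), stained with propidium iodide (50 µg/mL, 4 °C, 30 min), analysed at once by flow cytometry for phase distribution.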
Background: Flow cytometry measures light scatter and fluorescence of single cells or particles in a stream.

A short description of assay [7]: Cell cycle arrest in human CL1-0 cells assessed as accumulation at G0/G1 phase after 2 hrs by flow cytometry. The class given is functional, cell-based. The gist of the method: as §2
Assay [8] can be described thus: Cell cycle arrest in human CL1-0 cells assessed as accumulation at G0/G1 phase after 6 hrs by flow cytometry. Format: functional, cell-based. In outline: as §2
A short description of assay [9]: Cell cycle arrest in human CL1-0 cells assessed as accumulation at G0/G1 phase after 24 hrs by flow cytometry. The class given is functional, cell-based. The gist of the method: as §2
Assay [10] in a line: Cell cycle arrest in human CL1-0 cells assessed as accumulation at S phase after 6 hrs by flow cytometry. Format: functional, cell-based. In outline: as §2
Assay [11] in a line: Cell cycle arrest in human CL1-0 cells assessed as accumulation at S phase after 12 hrs by flow cytometry. The class given is functional, cell-based. The gist of the method:
as §2

Assay [12] can be described thus: Cell cycle arrest in human CL1-0 cells assessed as accumulation at S phase after 16 hrs by flow cytometry. The class given is functional, cell-based. In outline: as §2
Assay [13] deals with CL1-0. The assay is described as follows: Effect on cyclin E protein expression in human CL1-0 cells at 0.5 ug/mL after 24 hrs by Western blot. The class given is functional, cell-based. The gist of the method: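 CL1-0 cells exposed to rising concentrations for 24 h, or to 0.5 µg/mL over a time course; 50 µg lysate resolved by 10% SDS-PAGE, blotted, probed with cyclin/CDK-inhibitor antibodies in TBS-Tween/5% milk, HRP secondary, chemiluminescent film detection.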

Assay [14] concerns CL1-0. The assay is described as follows: Decrease in RelA protein level in TNF-alpha-stimulated human CL1-0 cells by Western blot. The class given is functional, cell-based. The gist of the method:
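CL1-0 cells serum-starved overnight, pretreated with various drug concentrations, then stimulated with TNF-α for 4 h. Lysates (50 µg) resolved by 10% SDS-PAGE, blotted, probed with specific antibodies in TBS pH 7.5/0.05% Tween 20/5% milk, HRP secondaries, chemiluminescent film detection; a representative blot shown.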

The source made the active and inactive calls. The rule behind the calls is not given here.

Chain of RAC-alpha serine/threonine-protein kinase (Homo sapiens) (P31749 whole entry): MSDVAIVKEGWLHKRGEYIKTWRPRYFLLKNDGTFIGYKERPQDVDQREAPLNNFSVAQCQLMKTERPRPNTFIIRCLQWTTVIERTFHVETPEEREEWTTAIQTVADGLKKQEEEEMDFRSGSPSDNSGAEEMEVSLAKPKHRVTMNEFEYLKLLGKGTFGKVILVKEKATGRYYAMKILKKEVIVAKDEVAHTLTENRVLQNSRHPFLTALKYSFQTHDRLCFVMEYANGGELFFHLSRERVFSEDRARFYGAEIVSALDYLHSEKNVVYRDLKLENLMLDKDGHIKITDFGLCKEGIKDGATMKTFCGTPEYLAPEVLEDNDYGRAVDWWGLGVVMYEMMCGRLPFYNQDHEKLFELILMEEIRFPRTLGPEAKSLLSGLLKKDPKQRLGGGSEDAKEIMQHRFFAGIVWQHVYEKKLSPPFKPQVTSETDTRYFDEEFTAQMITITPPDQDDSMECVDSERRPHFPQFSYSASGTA

Regarding `COc1ccc2c(CN3CCC(CO)CC3)cc3cc4c(cc3c2c1)OCO4`, the outcome in assay [1], in assay [2], in assay [3], in [4] and in assay [14] was Active. The Activity entry in assay [5] was “Dose-dependent effect”; in assay [6], “tde”; in assay [7], 53.7%; in [8] it was 52.5%; in assay [9], 16.6%; in assay [10], 15.8%. In addition, the Activity in [11] was found to be 23.9%; in [12], 34.1%. For the same compound, the outcome in assay [13] was inactive.
